# Assay results pooled from the literature.
# Compare with care: the assays were run in different laboratories.
# Target: Protein-tyrosine kinase 2-beta (PTK2B, Homo sapiens, UniProt Q14289)
SMILES,observed,technique,tested at,remaining binding
CN(CCCC(F)(F)F)c1nccc(-c2cnn3ncccc23)n1,binding,,1 µM,100%
COc1cnc(Nc2cccc(S(N)(=O)=O)c2)nc1N1CCN(c2ccccc2)CC1,binding,competition with immobilised ligand,1 µM,89%
CCN1CCN(Cc2ccc(C(=O)Nc3ccc(C)c(Oc4ccc5c(c4)CC(=O)N5)c3)cc2C(F)(F)F)CC1,binding,competition with immobilised ligand,1 µM,49%
N[C@H]1CCN(c2nccc(-c3cnn4ncccc34)n2)C1,binding,,1 µM,100%
COc1ncc2cc3ccccc3nc2c1C#N,cell-free assay,competition with immobilised ligand,5 µM,100%
O=C(c1ccc(Nc2ncc(Cl)c(-c3cc4ccccc4s3)n2)cc1)N1CCC(N2CCCC2)CC1,binding,competition with immobilised ligand,1 µM,40%
c1cnn2ncc(-c3ccnc(N4CCC45COC5)n3)c2c1,binding,,1 µM,80%
C[C@H](c1cccc(C#N)c1)n1cc(Cl)cc(C(N)=O)c1=N,cell-free assay,competition with immobilised ligand,1 µM,100%
O=C(c1ccc(Nc2nccc(-c3cc4ccccc4s3)n2)cc1)N1CCC(N2CCCC2)CC1,binding,competition with immobilised ligand,1 µM,81%
O=C(O)[C@H]1[C@H](Cn2nnc3ccccc3c2=O)CC[C@@H]1C(=O)c1ccc(OCCC2CCOCC2)cc1,cell-free assay,competition with immobilised ligand,1 µM,75%
C[C@@H](c1ccc(-n2cnc3c(N)ncnc32)cc1)N1CCc2nn(C)c(Cc3ccccc3)c2C1=O,binding,competition with immobilised ligand,0.1 µM,95%
CS(=O)(=O)c1cc(C2(NC(=O)c3cncc4c3cnn4-c3ccc(F)cc3)CC2)ccn1,cell-free assay,competition with immobilised ligand,1 µM,100%
CNC(=O)[C@@H]1CC[C@@H](n2c(-c3ccc4cnccc4c3)nc3ccc(C(=O)NCc4cccc(C(N)=O)c4)cc32)C1,binding,competition with immobilised ligand,1 µM,99%
COc1ccnn2ncc(-c3ccnc(N(C)C)n3)c12,binding,,1 µM,100%
O=C(Nc1c[nH]nc1C(=O)NC1CCNCC1)c1cc(F)cc(F)c1,binding,competition with immobilised ligand,1 µM,91%
Cn1cc(Cl)c2c(Oc3c(F)cc(Nc4cc(Cl)nc(N)n4)cc3F)ccnc21,cell-free assay,competition with immobilised ligand,0.1 µM,100%
CN(c1nccc(-c2cnn3ncccc23)n1)C1CC1,binding,,1 µM,100%
NS(=O)(=O)c1cc(NC(=O)C2(c3ccccc3Cl)CC2)ccc1Oc1cccc(Cl)c1,cell-free assay,competition with immobilised ligand,1 µM,91%
Cc1cnn2ncc(-c3ccnc(N(C)C)n3)c2c1,binding,,1 µM,100%
Cc1c[nH]c2nccc(Oc3c(F)cc(Nc4cc(Cl)nc(N)n4)cc3F)c12,cell-free assay,competition with immobilised ligand,0.1 µM,90%
O=C(c1ccc(Nc2ncc(Cl)c(-c3ccc(Cl)s3)n2)cc1)N1CCC(N2CCCC2)CC1,binding,competition with immobilised ligand,1 µM,49%
